What was measured:
HL-60 = experiment: Cytotoxicity against human HL60 cells by MTT assay; assay type: functional, cell-based
Procedure, shortened: (§1)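 Cells at 5 × 10^4 cells/mL were preincubated for 24 h, then exposed to compounds in MeOH at various concentrations for 72 h. MTT (5 mg/mL) was added for 4 h, the formazan was dissolved in DMSO, and absorbance was read at 540 nm.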

[1] = DPPH radical scavenging activity; assay type: functional
Procedure, shortened: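 Samples dissolved in MeOH were mixed with methanolic DPPH, shaken and left for 30 min. Absorbance was read at 520 nm and percent inhibition calculated. IC50 is the concentration that scavenges 50% of the DPPH radicals.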

Bel-7402 = experiment: Cytotoxicity against human BEL-7402 cells by SRB method; assay type: functional, cell-based
Procedure, shortened: (§2)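 Cells were plated at 2 × 10^5 cells/mL and treated with test compounds in MeOH over a concentration range for 24 h. They were then fixed with 12% TCA, stained with 0.4% SRB and read at 515 nm. IC50 was taken from the linear portion of log dose–response curves.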

MOLT-4 = experiment: Cytotoxicity against human MOLT4 cells by MTT assay; assay type: functional, cell-based; procedure, shortened: as §1
A549 = experiment: Cytotoxicity against human A549 cells by SRB method; assay type: functional, cell-based; procedure, shortened: as §2
[2] = target: Proto-oncogene tyrosine-protein kinase Src (Homo sapiens) (UniProt P12931); experiment: Inhibition of Src kinase at 10 uM by ELISA
Proto-oncogene tyrosine-protein kinase Src (Homo sapiens), sequence (P12931 2-536 limits assumed): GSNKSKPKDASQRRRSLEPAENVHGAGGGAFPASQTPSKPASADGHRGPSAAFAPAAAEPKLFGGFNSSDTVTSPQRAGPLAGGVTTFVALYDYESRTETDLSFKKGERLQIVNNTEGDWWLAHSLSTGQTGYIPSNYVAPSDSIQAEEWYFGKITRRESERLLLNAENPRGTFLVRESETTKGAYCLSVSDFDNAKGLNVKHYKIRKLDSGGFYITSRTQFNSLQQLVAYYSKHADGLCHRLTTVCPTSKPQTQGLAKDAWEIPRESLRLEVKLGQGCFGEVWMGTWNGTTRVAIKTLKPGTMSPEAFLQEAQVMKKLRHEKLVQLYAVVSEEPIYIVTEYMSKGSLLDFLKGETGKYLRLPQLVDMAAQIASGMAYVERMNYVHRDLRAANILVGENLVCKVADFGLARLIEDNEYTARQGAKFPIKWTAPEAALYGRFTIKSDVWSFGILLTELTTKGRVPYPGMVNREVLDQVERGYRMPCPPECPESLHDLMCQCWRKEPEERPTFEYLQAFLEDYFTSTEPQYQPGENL
Procedure, shortened: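 ELISA on plates precoated with 20 µg/mL poly(Glu,Tyr)4:1, using purified kinase and 5 µM ATP in 50 mM HEPES pH 7.4 with MgCl2, MnCl2, Na3VO4 and DTT, for 1 h at 37 °C. Phosphotyrosine was detected with PY99 antibody, then HRP anti-mouse IgG and o-phenylenediamine/H2O2, read at 490 nm. Inhibition was calculated against the 1% DMSO control, in duplicate.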

[3] = target: Vascular endothelial growth factor receptor 2 (Homo sapiens) (UniProt P35968); conditions: at 10 µM
Vascular endothelial growth factor receptor 2 (Homo sapiens), sequence (P35968 whole entry): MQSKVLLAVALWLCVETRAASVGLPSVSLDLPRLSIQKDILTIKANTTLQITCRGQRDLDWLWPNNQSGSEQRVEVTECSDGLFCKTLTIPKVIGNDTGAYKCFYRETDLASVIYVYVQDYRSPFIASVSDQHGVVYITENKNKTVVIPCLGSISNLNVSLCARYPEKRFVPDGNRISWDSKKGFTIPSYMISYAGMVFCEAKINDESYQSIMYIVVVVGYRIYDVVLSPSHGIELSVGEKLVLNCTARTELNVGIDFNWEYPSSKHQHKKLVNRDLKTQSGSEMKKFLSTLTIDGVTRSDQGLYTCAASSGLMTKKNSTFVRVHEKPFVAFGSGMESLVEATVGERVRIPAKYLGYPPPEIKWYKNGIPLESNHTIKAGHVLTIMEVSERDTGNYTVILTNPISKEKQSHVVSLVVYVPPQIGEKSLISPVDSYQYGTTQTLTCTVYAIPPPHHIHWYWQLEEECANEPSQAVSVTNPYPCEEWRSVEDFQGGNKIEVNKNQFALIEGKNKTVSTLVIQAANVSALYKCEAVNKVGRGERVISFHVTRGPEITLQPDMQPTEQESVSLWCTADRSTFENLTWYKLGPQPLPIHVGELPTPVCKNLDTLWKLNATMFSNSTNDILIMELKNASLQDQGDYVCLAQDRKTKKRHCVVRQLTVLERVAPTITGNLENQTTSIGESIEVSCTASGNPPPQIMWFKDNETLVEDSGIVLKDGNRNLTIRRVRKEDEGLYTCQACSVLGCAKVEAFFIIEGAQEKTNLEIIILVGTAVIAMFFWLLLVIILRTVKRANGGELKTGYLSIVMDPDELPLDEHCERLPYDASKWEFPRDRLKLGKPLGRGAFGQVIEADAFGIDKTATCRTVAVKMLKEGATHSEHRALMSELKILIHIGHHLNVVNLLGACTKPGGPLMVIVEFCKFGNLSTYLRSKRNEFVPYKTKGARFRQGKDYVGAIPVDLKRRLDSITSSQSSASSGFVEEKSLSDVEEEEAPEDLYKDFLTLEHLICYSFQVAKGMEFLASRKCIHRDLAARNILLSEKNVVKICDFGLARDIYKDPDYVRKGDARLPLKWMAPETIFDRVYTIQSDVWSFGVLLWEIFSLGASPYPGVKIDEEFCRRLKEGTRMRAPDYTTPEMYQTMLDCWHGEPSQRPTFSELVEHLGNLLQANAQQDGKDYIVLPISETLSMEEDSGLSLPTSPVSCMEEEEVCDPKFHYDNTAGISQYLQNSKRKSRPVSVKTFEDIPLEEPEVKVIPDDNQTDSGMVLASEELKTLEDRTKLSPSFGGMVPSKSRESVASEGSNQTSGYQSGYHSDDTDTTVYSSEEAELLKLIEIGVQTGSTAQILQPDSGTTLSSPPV

Row | SMILES | IC50 (HL-60) [µM] | IC50 [1] [µM] | IC50 (Bel-7402) [µM] | IC50 (MOLT-4) [µM] | IC50 (A549) [µM] | inhibition [2] [%] | inhibition [3] [%]
1 | Oc1ccc(O)c(COCc2cc(O)cc(Cl)c2O)c1 | 6.1 | 4.3 | 62.3 | 5.8 | 18.3 | – | –
2 | Oc1ccc(O)c(COCc2cc(O)ccc2O)c1 | 5.5 | 4.6 | 57.3 | 5.6 | 18.2 | – | –
3 | COCc1cc(O)c(Cc2cc(O)c(Cc3cc(O)ccc3O)cc2O)cc1O | 33.3 | 2.6 | 57 | 5.5 | 23.5 | – | –
4 | COCc1cc(O)cc(Cl)c1O | 6.7 | 8.5 | 58.1 | 64.7 | 56.5 | – | –
5 | OCc1cc(O)c(Cc2cc(O)ccc2O)c(Cl)c1O | 5.1 | 4.1 | 6 | 6.5 | 5.7 | 35.9 | 31.8
6 | OCc1cc(OCc2cc(O)ccc2O)cc(Cl)c1O | 5.3 | 4.4 | 38.5 | 5.5 | 14.3 | – | –
7 | COCc1cc(O)c(Cc2cc(O)ccc2O)cc1O | 6.3 | 6.3 | 61.9 | 5.8 | 33.8 | – | –
8 | OCc1c(O)c(Cl)cc(O)c1Cc1cc(O)ccc1O | 55 | 5.2 | 63.2 | 58.1 | 13.8 | – | –
9 | OCc1cc(OCc2cc(O)ccc2O)ccc1O | 54.7 | 6.2 | 59 | 6.4 | 9.6 | – | –
10 | COCc1cc(O)ccc1O | 58.9 | 9.8 | > 100 | 86.2 | > 100 | – | –

— ChEMBL document CHEMBL1144688, “Gentisyl alcohol derivatives from the marine-derived fungus Penicillium terrestre” (J Nat Prod, 2008)
